Paper PMC5680101 (The journal of physical chemistry. B, 2017)
Several values for one entry are separate records, joined by “and”; a condition that tells them apart may be missing. Equal entries are not always repeated. Where two headings read alike, the source gives them in different places.

Experiments:
[1] = target: OmpG (Escherichia coli, UniProt P76045, D245C); assay: biochemical; format: binding, E. coli; settings: for p (Hill coefficient): four-parameter Hill fit; for p (Hill coefficient) / Kd: pH 7.4, 24°C; for rmax: maximum anisotropy at detergent concentrations above the CMC; for Rh max: maximum hydrodynamic radius of the proteomicelle; for Kd: read-out: Kd (apparent dissociation constant), midpoint of dose-dependent dissociation phase; for Dr slow: rotational diffusion coefficient under solvation conditions
OmpG, sequence (P76045 22-301 D245C): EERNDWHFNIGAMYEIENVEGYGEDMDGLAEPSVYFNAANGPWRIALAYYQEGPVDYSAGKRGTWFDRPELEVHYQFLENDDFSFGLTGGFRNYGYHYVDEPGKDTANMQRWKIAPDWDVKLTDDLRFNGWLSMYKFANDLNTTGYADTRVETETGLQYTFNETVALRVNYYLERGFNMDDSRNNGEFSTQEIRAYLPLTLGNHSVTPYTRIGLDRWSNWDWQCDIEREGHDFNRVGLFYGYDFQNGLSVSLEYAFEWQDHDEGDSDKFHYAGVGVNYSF

[2] = target: FhuA ΔC/Δ5L (Escherichia coli, UniProt P06971, DEL561-566/INS560[…], form not given); format: binding, E. coli; settings: for q (slope factor or transition steepness): calculated at the midpoint of the dissociation phase; for ΔRh: decrease in hydrodynamic radius as a result of detergent desolvation; for p (Hill coefficient): four-parameter Hill fit; for p (Hill coefficient) / Kd: pH 7.4, 24°C; for Kd: read-out: Kd (apparent dissociation constant), midpoint of dose-dependent dissociation phase; for ΔG: ΔG = RT ln Kd
FhuA ΔC/Δ5L, sequence (P06971 194-747, stated change not applied): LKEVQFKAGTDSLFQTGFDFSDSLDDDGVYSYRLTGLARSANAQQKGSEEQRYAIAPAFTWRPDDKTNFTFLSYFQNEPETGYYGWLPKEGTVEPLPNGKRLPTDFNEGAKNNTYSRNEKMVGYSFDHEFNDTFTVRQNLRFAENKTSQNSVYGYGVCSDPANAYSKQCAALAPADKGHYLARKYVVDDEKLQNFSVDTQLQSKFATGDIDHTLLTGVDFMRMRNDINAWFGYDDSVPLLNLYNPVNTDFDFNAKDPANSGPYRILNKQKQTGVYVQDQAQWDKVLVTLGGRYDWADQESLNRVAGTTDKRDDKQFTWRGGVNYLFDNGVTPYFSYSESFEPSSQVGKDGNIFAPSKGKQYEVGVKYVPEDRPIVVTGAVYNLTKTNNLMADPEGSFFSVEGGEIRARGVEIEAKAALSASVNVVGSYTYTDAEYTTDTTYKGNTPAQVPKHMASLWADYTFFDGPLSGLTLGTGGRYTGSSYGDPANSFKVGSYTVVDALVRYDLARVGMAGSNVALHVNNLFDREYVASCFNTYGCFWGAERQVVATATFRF

[3] = target: FhuA ΔC/Δ5L_25N (Escherichia coli, UniProt P06971); format: binding, E. coli; settings: for rmax: maximum anisotropy at detergent concentrations above the CMC; for rmax / rmin: pH 7.4; for rmin: minimum anisotropy, extrapolated for the lowest detergent concentration; for Dr fast: rotational diffusion coefficient under desolvation conditions; for Dr slow: rotational diffusion coefficient under solvation conditions
FhuA ΔC/Δ5L_25N, sequence (P06971 194-747, stated change not applied): as above

[4] = target: FhuA ΔC/Δ7L_30N (Escherichia coli, UniProt P06971); format: binding, E. coli; settings: for rmax: maximum anisotropy at detergent concentrations above the CMC; for rmax / rmin: pH 7.4; for rmin: minimum anisotropy, extrapolated for the lowest detergent concentration; for Dr fast: rotational diffusion coefficient under desolvation conditions; for Dr slow: rotational diffusion coefficient under solvation conditions
FhuA ΔC/Δ7L_30N, sequence (P06971 194-747, stated change not applied): as above

[5] = target: T1, SELENOK U92C (Homo sapiens, UniProt Q9Y6D0, U92C); assay: steady-state FP anisotropy, DDM desolvation of SELENOK U92C; format: binding; settings: solubilized in 1.3 mM DDM
T1 sequence (Q9Y6D0 2-94 U92C): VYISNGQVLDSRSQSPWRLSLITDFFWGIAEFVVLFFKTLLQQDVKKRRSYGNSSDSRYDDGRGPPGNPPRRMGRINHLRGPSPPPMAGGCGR
Outline: (§1)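 Human proteins expressed as MBP fusions and purified in 1.3 mM DDM, which was the starting detergent concentration. Each was labelled with Texas Red C2 maleimide on its single accessible cysteine (C92 in SELENOK, C174 in SELENOS). Samples were diluted in wells with DDM buffers to 200 nM protein in 200 mM NaCl, 50 mM HEPES pH 7.4, 24°C. FP read at […] after 15 min equilibration; 24 h endpoints at 4°C. rmin extrapolated to lowest DDM.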

[6] = target: T2, SELENOS U188S (Homo sapiens, UniProt Q9BQE4); assay: steady-state FP anisotropy, DDM desolvation of SELENOS U188S; format: binding; settings: solubilized in 1.3 mM DDM
T2 sequence (Q9BQE4 with tags, fused parts or gaps): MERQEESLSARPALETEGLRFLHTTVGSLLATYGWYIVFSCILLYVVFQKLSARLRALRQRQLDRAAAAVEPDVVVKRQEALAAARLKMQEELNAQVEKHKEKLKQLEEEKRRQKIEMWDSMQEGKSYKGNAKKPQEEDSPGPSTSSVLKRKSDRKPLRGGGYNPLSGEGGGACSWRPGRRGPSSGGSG
Outline: as §1

[7] = target: α-helical proteins; assay: FP anisotropy, DDM proteomicelles of the α-helical proteins; format: binding, Homo sapiens; settings: 200 mM NaCl, 50 mM HEPES, pH 7.4, 24°C
Outline: as §1

[8] = in water; ref Anatrace, [29], [63]; cited from earlier work
[9] = 200 mM NaCl, 50 mM HEPES, pH 7.4
[10] = maximum anisotropy at detergent concentrations above the CMC, 200 mM NaCl, 50 mM HEPES, pH 7.4
[11] = maximum hydrodynamic radius of the proteomicelle
[12] = minimum anisotropy, extrapolated for the lowest detergent concentration, 200 mM NaCl, 50 mM HEPES, pH 7.4
[13] = rotational diffusion coefficient under desolvation conditions
[14] = anisotropy determined in 6 M Gdm-HCl
[15] = calculated at the midpoint of the dissociation phase
[16] = decrease in hydrodynamic radius as a result of detergent desolvation
[17] = four-parameter Hill fit, 200 mM NaCl, 50 mM HEPES, pH 7.4, 24°C
[18] = read-out: Kd (apparent dissociation constant), midpoint of dose-dependent dissociation phase, 200 mM NaCl, 50 mM HEPES, pH 7.4, 24°C

## C[C@H](CCC(=O)NCCC[N+](C)(C)CCCS(=O)(=O)[O-])[C@H]1CC[C@H]2[C@@H]3[C@H](O)C[C@@H]4C[C@H](O)CC[C@]4(C)[C@H]3C[C@H](O)[C@]12C [CHAPS]
[1]; 200 mM NaCl, 50 mM HEPES
  p (Hill coefficient): ~1.6
  Kd: < 0.6 mM
[1]; [9]
  rmax: 0.318 ± 0.002
[1]
  Rh max: 2.5 nm
  Dr slow: 1.0 ± 0.1 10^7 s^−1
[2]
  q (slope factor or transition steepness): 0.015 mM⁻¹
  ΔRh: 0.77 ± 0.18 nm
  ΔG: -3.4 ± 0.5 kcal/mol
[2]; 200 mM NaCl, 50 mM HEPES
  p (Hill coefficient): 1.7 ± 0.6
  Kd: 3.3 ± 1.8 mM
[2]; [10]
  rmax: 0.292 ± 0.004
[2]; [11]
  Rh max: 2.2 nm
[2]; [12]
  rmin: 0.172 ± 0.048
[2]; [13]
  Dr fast: 1.5 ± 0.1 10^7 s^−1
[3]; 200 mM NaCl, 50 mM HEPES
  rmax: ~0.17
  rmin: ~0.15
[3]
  Dr fast: ~6.6 10^7 s^−1
  Dr slow: ~5.2 10^7 s^−1
[4]; 200 mM NaCl, 50 mM HEPES
  rmax: ~0.17
  rmin: ~0.16
[4]
  Dr fast: ~6.0 10^7 s^−1
  Dr slow: ~5.2 10^7 s^−1

## CCCCCCCCCCCCO[C@@H]1O[C@H](CO)[C@@H](O[C@H]2O[C@H](CO)[C@@H](O)[C@H](O)[C@H]2O)[C@H](O)[C@H]1O [DDM, n-dodecyl-β-D-maltoside]
[5]
  rotational diffusion coefficient, Dr fast: ~ 1.3×10^8 s^−1
[5]; 200 nM protein
  rmin: 0.095 ± 0.002
[6]
  rotational diffusion coefficient, Dr fast: ~ 1.1×10^8 s^−1
[6]; 200 nM protein
  rmin: 0.103 ± 0.002
[7]
  apparent Kd relative to the CMC: greater than the CMC
[8]
  Aggregation number, Nagg: ~78–149

## Cl.N=C(N)N [Gdm-HCl, guanidinium hydrochloride]
[2]; [14]
  rmax: ~0.16
  rmin: ~0.16
[2]; fully unfolded, most rotationally diffusive protein in 6 M Gdm-HCl
  basal (minimum) anisotropy readout, r1: 0.16 and ~ 0.16
[2]; in 6 M Gdm-HCl
  Dr fast: ~6.0 10^7 s^−1
  Dr slow: ~6.0 10^7 s^−1
  Rh max: 1.4 nm

## OC[C@H]1O[C@H](O[C@H]2[C@H](O)[C@@H](O)[C@H](OCCCCC3CCCCC3)O[C@@H]2CO)[C@H](O)[C@@H](O)[C@@H]1O [CYMAL-4, 4-cyclohexyl-1-Butyl-β-D-maltoside]
[1]; [15]
  q (slope factor or transition steepness): 0.25 mM⁻¹
[1]; [16]
  ΔRh: 1.2 ± 0.1 nm
[1]; 200 mM NaCl, 50 mM HEPES
  p (Hill coefficient): 6.7 ± 0.1
  Kd: 4.6 ± 0.1 mM
[1]; [9]
  rmax: 0.326 ± 0.001
[1]
  Rh max: 2.6 nm
  Dr slow: 0.90 ± 0.01 10^7 s^−1
[1]; [12]
  rmin: 0.163 ± 0.001
[1]; [13]
  Dr fast: 5.8 ± 0.1 10^7 s^−1
[1]; ΔG = RT ln Kd
  ΔG: -3.2 ± 0.1 kcal/mol
[2]
  q (slope factor or transition steepness): 0.38 mM⁻¹
  ΔRh: 1.7 ± 0.1 nm
  ΔG: -3.1 ± 0.1 kcal/mol
[2]; 200 mM NaCl, 50 mM HEPES
  p (Hill coefficient): 3.7 ± 0.1
  Kd: 5.3 ± 0.1 mM
[2]; [10]
  rmax: 0.367 ± 0.001
[2]; [11]
  Rh max: 3.6 nm
[2]; [12]
  rmin: 0.242 ± 0.001
[2]; [13]
  Dr fast: 2.6 ± 0.1 10^7 s^−1
[2]; rotational diffusion coefficient under solvation conditions
  Dr slow: 0.36 ± 0.01 10^7 s^−1
[3]; [15]
  q (slope factor or transition steepness): 0.28 mM⁻¹
[3]; [16]
  ΔRh: 1.4 ± 0.1 nm
[3]; [17]
  p (Hill coefficient): 5.2 ± 0.3
[3]; 200 mM NaCl, 50 mM HEPES
  rmax: 0.341 ± 0.001
  rmin: 0.166 ± 0.001
[3]; [11]
  Rh max: 2.9 nm
[3]; [18]
  Kd: 5.7 ± 0.1 mM
[3]
  Dr fast: 5.6 ± 0.1 10^7 s^−1
  Dr slow: 0.69 ± 0.01 10^7 s^−1
[3]; ΔG = RT ln Kd
  ΔG: -3.1 ± 0.1 kcal/mol
[4]; [15]
  q (slope factor or transition steepness): 0.17 mM⁻¹
[4]; [16]
  ΔRh: 1.5 ± 0.2 nm
[4]; [17]
  p (Hill coefficient): 2.3 ± 0.9
[4]; 200 mM NaCl, 50 mM HEPES
  rmax: 0.345 ± 0.004
  rmin: 0.168 ± 0.025
[4]; [11]
  Rh max: 2.9 nm
[4]; [18]
  Kd: 4.5 ± 1.1 mM
[4]
  Dr fast: 5.5 ± 1.2 10^7 s^−1
  Dr slow: 0.63 ± 0.05 10^7 s^−1
[4]; ΔG = RT ln Kd
  ΔG: -3.2 ± 0.1 kcal/mol
